In brackets after ≈: the same amount, converted by molar mass.
Tests used:
PAMPA = format: in vitro ADME; conditions: for Papp at 5 h, 500 µM: pH 7.4
C. tropicalis = assay: Antifungal MIC, liquid growth inhibition; format: cell-based; conditions: Candida tropicalis, 24 h, read-out: Antifungal activity, MIC90
Summary of the method: (§1)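 Clinical isolates from patient specimens, one isolate per patient. Yeasts were grown in YPD at 37 °C for 16 h with 150 rpm shaking, then subcultured to OD 0.3. Inoculum was set to 0.5 McFarland and diluted 1:500 in RPMI 1640 […]. CLSI broth microdilution used final compound concentrations of 256–0.125 µg/mL. MIC90 is the concentration inhibiting 90% of the strains tested per species.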

C. neoformans = assay: Antifungal MIC, liquid growth inhibition; format: cell-based; conditions: Cryptococcus neoformans, 24 h, read-out: Antifungal activity, MIC90
Summary of the method: as §1

C. albicans = assay: Antifungal MIC, liquid growth inhibition; format: cell-based; conditions: Candida albicans, 24 h, read-out: Antifungal activity, MIC90
Summary of the method: as §1

Row | SMILES | Papp at 5 h, 500 µM (PAMPA) [×10⁻⁶ cm/s] | Membrane retention (PAMPA; phosphatidylcholine in dodecane, pH 7.4, 5 h, r.t.) [%] | MIC90 (C. tropicalis) [µg/mL] | MIC90 (C. neoformans) [µg/mL] | MIC90 (C. albicans) [µg/mL]
1 | Cn1c(=O)c2c(ncn2C)n(C)c1=O [Caffeine] | 1.84 | 3.2 | – | – | –
2 | OC(Cn1cncn1)(Cn1cncn1)c1ccc(F)cc1F [F, Fluconazole] | – | – | 2 (≈ 6.53 µM) | 2 (≈ 6.53 µM) | 2 (≈ 6.53 µM)
3 | O=C(N[C@H](CO)[C@H](O)c1ccc([N+](=O)[O-])cc1)C(Cl)Cl [Chloramphenicol] | 0.3 | – | – | – | –

Reference: paper PMC8830944 (Molecular Diversity, 2022)
